Published values from different studies.
Compare with care: the assays were run in different laboratories.
SLC6A3: Sodium-dependent dopamine transporter (SLC6A3, Homo sapiens, UniProt Q01959)
DRD3: D(3) dopamine receptor (DRD3, Homo sapiens, UniProt P35462)
PDE10A: cAMP and cAMP-inhibited cGMP 3',5'-cyclic phosphodiesterase 10A (PDE10A, Homo sapiens, UniProt Q9Y233)

Structure (SMILES) | target | assay | conditions | measurement | value
CCOC(=O)[C@@]12C[C@@H]1[C@@H](n1cnc3c(NCCCCc4ccccc4)nc(C#Cc4ccc(Cl)s4)nc31)[C@H](O)[C@@H]2O | SLC6A3 | ligand displacement, radioligand | 10 µM | inhibition | 9%
Cc1[nH]c(C)c(S(=O)(=O)Nc2ccc(Cl)c(C(F)(F)F)c2)c1C(=O)N1CCC(F)(F)C1 | DRD3 | β-arrestin recruitment, agonist | 90 min | Emax | 109%
COc1cc2ncnc(Cc3ccnc(-c4ccccc4)c3)c2cc1OC | PDE10A | enzyme activity, inhibitor, FP | 0.1 µM | inhibition | 58%
[2H]C1([2H])CCC([2H])([2H])N1C(=O)c1c(C)[nH]c(C)c1S(=O)(=O)Nc1ccc(C(F)(F)F)c(Cl)c1 | DRD3 | β-arrestin recruitment, agonist | 90 min | Emax | 92%
CCCCC(=O)Nc1ccc(-c2ccc3ncn(CCC)c(=O)c3c2)cn1 | Leukocyte tyrosine kinase receptor (LTK, Homo sapiens, UniProt P29376) | binding, competition with immobilised ligand | 0.5 µM | remaining binding | 100%
COc1cc2ccnc(C(=O)c3cccc4ccccc34)c2cc1OC | PDE10A | enzyme activity, inhibitor, FP | 0.1 µM | inhibition | 0%
CCOC(=O)[C@@]12C[C@@H]1[C@@H](n1cnc3c(NCCO)nc(I)nc31)[C@H](O)[C@@H]2O | SLC6A3 | ligand displacement, radioligand | 10 µM | inhibition | 20%
C1=C/COCc2cc(ccc2OCCN2CCCC2)Nc2nccc(n2)-c2cccc(c2)COC/1 | AP2-associated protein kinase 1 (AAK1, Homo sapiens, UniProt Q2M2I8) | binding | 0.1 µM | remaining binding | 52%
COc1ccc(Cc2nccc3cc(OC)c(OC)cc23)cc1 | PDE10A | enzyme activity, inhibitor, FP | 0.1 µM | inhibition | 38%
Cc1[nH]c(C)c(S(=O)(=O)Nc2ccc(C(F)(F)F)c(Cl)c2)c1C(=O)N1C[C@@H](F)[C@H](F)C1 (relative stereo) | DRD3 | β-arrestin recruitment, agonist | 90 min | Emax | 101%
COc1ccc2nccc(Cc3cccc(-c4ccccc4)c3)c2c1 | PDE10A | enzyme activity, inhibitor, FP | 0.1 µM | inhibition | 5%
Cc1[nH]c(C)c(S(=O)(=O)Nc2ccc(C(F)(F)F)c(Cl)c2Cl)c1C(=O)N1CCC(F)(F)C1 | DRD3 | β-arrestin recruitment, agonist | 90 min | Emax | 105%
COc1cc2ncnc(C(=O)c3cccc4ccccc34)c2cc1OC | PDE10A | enzyme activity, inhibitor, FP | 0.1 µM | inhibition | 52%
Cc1[nH]c(C)c(S(=O)(=O)Nc2ccc(C(=O)C3CC3)c(Cl)c2)c1C(=O)N1CCC(F)(F)C1 | DRD3 | β-arrestin recruitment, agonist | 90 min | Emax | 96%
COc1ccc2oc(-c3ccc4nc(N)oc4c3)c/c(=N\c3ccccc3NC(=O)CCN)c2c1 | Discoidin domain-containing receptor 2 (DDR2, Homo sapiens, UniProt Q16832) | binding | 1 µM | remaining binding | 85%
